In assay [1] the test system is Aspergillus fumigatus. As to the kind of experiment: Induction of change in thioredoxin TrxA protein level in iTRAQ-118 labelled cell wall fraction of drug-resistant Aspergillus fumigatus EMFR-S678P at 0.12 ug/ml after 24 hrs in YPD medium by MS (MS/MS) analysis relative to control. In kind it is functional, organism-based. In outline: (§1)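 Conidia at 1 × 10⁵/ml were grown at 37°C, shaking at 225 rpm, in YPD with or without 0.12 μg/ml caspofungin for 24 or 48 h. The culture filtrate was kept as the secreted fraction. Mycelia were lysed by French press in HEPES/glycerol/EDTA/PMSF/DTT buffer, and the 5,000 × g pellet was washed to give CW/PM. Proteins were reduced, alkylated and trypsin-digested at 37°C overnight, then iTRAQ-labelled and run by 2D LC-MS/MS. Ratios are the median of unique-peptide ratios, median-normalized, versus the no-drug control.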

The subject of assay [2] is Aspergillus fumigatus. The assay can be described thus: Induction of change in transcriptional repressor TupA/RocA, putative protein level in iTRAQ-118 labelled cell wall fraction of drug-resistant Aspergillus fumigatus EMFR-S678P at 0.12 ug/ml after 24 hrs in YPD medium by MS (MS/MS) analysis relative to control. In kind it is functional. In outline:
as §1

In assay [3] the test system is Aspergillus fumigatus. As to the kind of experiment: Antifungal activity against drug-susceptible Aspergillus fumigatus KU80 delta-akuB assessed as change in hyphal morphology by YPD medium. To be noted: read-out: MEC. In kind it is functional. In outline: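 Broth microdilution per CLSI M38-A2, in triplicate, in YPD broth (2% yeast extract, 4% peptone, 4% dextrose); minimum effective concentration read as the lowest drug concentration giving a significant change in hyphal morphology visible by eye. Caspofungin dissolved in sterile water.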

Assay [4] concerns Aspergillus fumigatus. The assay can be described thus: Induction of change in mitochondrial hypoxia responsive domain protein level in iTRAQ121 labelled cell wall fraction of drug-susceptible Aspergillus fumigatus KU80 delta-akuB at 0.12 ug/ml after 48 hrs in YPD medium by MS (MS/MS) analysis relative to control. In kind it is functional. In outline:
(§2)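 Conidia (1 × 10⁵/ml) grown in YPD, 37°C, 225 rpm, ± 0.12 μg/ml caspofungin; filtrate taken as secreted fraction, French-press lysate 5,000 × g pellet as cell wall/plasma membrane. Trypsin digests 8-plex iTRAQ-labelled (drug-free channels as references), pooled, 2D-chromatography, MS/MS. Median-normalized; protein ratio = median of unique-peptide ratios, log2 normalized.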

In assay [5] the test system is Aspergillus fumigatus. The assay can be described thus: Induction of change in peptidyl-prolyl cis-trans isomerase protein level in iTRAQ-118 labelled cell wall fraction of drug-resistant Aspergillus fumigatus EMFR-S678P at 0.12 ug/ml after 24 hrs in YPD medium by MS (MS/MS) analysis relative to control. In kind it is functional. In outline:
as §1

The subject of assay [6] is Aspergillus fumigatus. As to the kind of experiment: Induction of change in 60s ribosomal protein yl17-b protein level in iTRAQ114 labelled secreted fraction of drug-susceptible Aspergillus fumigatus KU80 delta-akuB at 0.12 ug/ml after 24 hrs in YPD medium by MS (MS/MS) analysis relative to control. In kind it is functional. The method in brief: (§3)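 Conidia at 1 × 10⁵/ml grown shaking at 37°C in YPD with or without 0.12 μg/ml caspofungin; mycelia filtered at 24 or 48 h. Secreted fraction taken from the filtrate; cell wall/plasma membrane pellet recovered after French-press lysis and a 5,000 × g spin. Proteins trypsin-digested and iTRAQ-labelled, drug vs no-drug channels at each time, then 2D LC-MS/MS. Protein ratio is the median of ratios from uniquely assigned peptides after median normalization.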

Assay [7] has as its system Aspergillus fumigatus. The assay can be described thus: Induction of change in nascent polypeptide-associated complex (NAC) subunit, putative protein level in iTRAQ-116 labelled secreted fraction of drug-resistant Aspergillus fumigatus EMFR-S678P at 0.12 ug/ml after 48 hrs in YPD medium by MS (MS/MS) analysis relative to control. In kind it is functional, organism-based. The method in brief:
as §1

The subject of assay [8] is Aspergillus fumigatus. As to the kind of experiment: Induction of change in 60S ribosomal protein L27e protein level in iTRAQ-118 labelled cell wall fraction of drug-resistant Aspergillus fumigatus EMFR-S678P at 0.12 ug/ml after 24 hrs in YPD medium by MS (MS/MS) analysis relative to control. In kind it is functional. In outline: as §1
For assay [9], the system named is Aspergillus fumigatus. As to the kind of experiment: Induction of change in 37S ribosomal protein S24 protein level in iTRAQ-118 labelled cell wall fraction of drug-resistant Aspergillus fumigatus EMFR-S678P at 0.12 ug/ml after 24 hrs in YPD medium by MS (MS/MS) analysis relative to control. Format: functional, organism-based. In outline:
as §1

The test system of assay [10] is Aspergillus fumigatus. As to the kind of experiment: Induction of change in 60s ribosomal protein yl17-b gene expression in drug-susceptible Aspergillus fumigatus KU80 delta-akuB at 0.12 ug/ml after 24 hrs in YPD medium by microarray analysis relative to control. In kind it is functional. In outline: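 Mycelia grown in YPD ± 0.12 μg/ml caspofungin (1 × 10⁵ conidia/ml, 37°C, shaking) and harvested at 24 or 48 h. Total RNA extracted, DNase-treated and quality-checked; 2 μg labelled per TIGR SOP M007 and hybridized to whole-genome arrays. Three independent experiments with dye flip (6 replicates); drug vs untreated fold change.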

Assay [11] relates to Aspergillus fumigatus. The assay can be described thus: Induction of change in cytosolic small ribosomal subunit S15, putative protein level in iTRAQ114 labelled cell wall fraction of drug-susceptible Aspergillus fumigatus KU80 delta-akuB at 0.12 ug/ml after 24 hrs in YPD medium by MS (MS/MS) analysis relative to control. Format: functional. In outline:
as §3

Assay [12] has as its system Aspergillus fumigatus. The assay can be described thus: Induction of change in PT repeat family protein level in iTRAQ114 labelled secreted fraction of drug-susceptible Aspergillus fumigatus KU80 delta-akuB at 0.12 ug/ml after 24 hrs in YPD medium by MS (MS/MS) analysis relative to control. In kind it is functional. In outline: as §3
In assay [13] the test system is Aspergillus fumigatus. The assay can be described thus: Induction of change in cytosolic small ribosomal subunit S15, putative protein level in iTRAQ114 labelled secreted fraction of drug-susceptible Aspergillus fumigatus KU80 delta-akuB at 0.12 ug/ml after 24 hrs in YPD medium by MS (MS/MS) analysis relative to control. Format: functional. In outline:
as §3

The test system of assay [14] is Aspergillus fumigatus. The assay can be described thus: Induction of change in aldehyde dehydrogenase, putative protein level in iTRAQ114 labelled secreted fraction of drug-resistant Aspergillus fumigatus EMFR-S678P at 0.12 ug/ml after 24 hrs in YPD medium by MS (MS/MS) analysis relative to control. In kind it is functional. In outline: as §1
Assay [15] has as its system Aspergillus fumigatus. The assay can be described thus: Induction of change in ATP citrate lyase, subunit 1, putative protein level in iTRAQ114 labelled secreted fraction of drug-susceptible Aspergillus fumigatus KU80 delta-akuB at 0.12 ug/ml after 24 hrs in YPD medium by MS (MS/MS) analysis relative to control. In kind it is functional. The method in brief: as §3
In assay [16] the test system is Aspergillus fumigatus. As to the kind of experiment: Antifungal activity against drug-susceptible Aspergillus fumigatus KU80 delta-akuB assessed as reduction in colony size at 0.12 ug/ml. In kind it is functional, organism-based.
The test system of assay [17] is Aspergillus fumigatus. The assay can be described thus: Induction of change in translation elongation factor eEF-3, putative protein level in iTRAQ-118 labelled cell wall fraction of drug-susceptible Aspergillus fumigatus KU80 delta-akuB at 0.12 ug/ml after 24 hrs in YPD medium by MS (MS/MS) analysis relative to control. Format: functional. In outline: as §2
Assay [18] concerns Aspergillus fumigatus. As to the kind of experiment: Induction of change in ribosomal protein S9 protein level in iTRAQ114 labelled secreted fraction of drug-susceptible Aspergillus fumigatus KU80 delta-akuB at 0.12 ug/ml after 24 hrs in YPD medium by MS (MS/MS) analysis relative to control. Format: functional. In outline: as §2

The source made the active and inactive calls. The rule behind the calls is not given here.

Turning to `CC[C@H](C)C[C@H](C)CCCCCCCCC(=O)N[C@H]1C[C@@H](O)[C@@H](NCCN)NC(=O)[C@@H]2[C@@H](O)CCN2C(=O)[C@H]([C@H](O)CCN)NC(=O)[C@H]([C@H](O)[C@@H](O)c2ccc(O)cc2)NC(=O)[C@@H]2C[C@@H](O)CN2C(=O)[C@H]([C@@H](C)O)NC1=O` [CASPOFUNGIN], the outcome in the assay on Aspergillus fumigatus [1], in the assay with Aspergillus fumigatus [7] and with Aspergillus fumigatus [9] was inactive. Moreover, the “fold change (FC)” value in the assay with Aspergillus fumigatus [2] is given as 1.32; with Aspergillus fumigatus [4], -2.1; in the assay on Aspergillus fumigatus [5], -1.15; with Aspergillus fumigatus [6], -1; in the assay on Aspergillus fumigatus [8], -1.15; with Aspergillus fumigatus [10] it was 3.5. The “fold change (FC)” value in the assay with Aspergillus fumigatus [11] was 1.9; with Aspergillus fumigatus [12], -3.5; in the assay on Aspergillus fumigatus [13] it was -1; in the assay on Aspergillus fumigatus [14] it was 1.62; in the assay with Aspergillus fumigatus [15] it was 3.2; in the assay with Aspergillus fumigatus [17] it was 2.1. For the same compound, in the assay on Aspergillus fumigatus [18], the “fold change (FC)” value was found to be 1.1. Also, the minimal effective concentration with Aspergillus fumigatus [3] is 0.19 µg/mL. Also, the result in the assay with Aspergillus fumigatus [16] was Active.

For the origin of these results see ChEMBL document CHEMBL1687827, “Profiling the Aspergillus fumigatus proteome in response to caspofungin” (2011).
